Data taken from ChEMBL document CHEMBL4257441, “Protection effect of intracellular melanin from Lachnum YM156 and Haikunshenxi capsule combination on adenine-induced chronic renal failure in mice” (Medchemcomm, 2017).
Active and inactive are the calls of the source. The rule behind the calls is not given here.

Legend:
Mus musculus [1] = test: Protective effect against adenine-induced chronic renal failure in Kunming mouse assessed as reduction in number of adenine crystals in kidney at 200 mg/kg, ig qd administered for 4 successive weeks by haematoxylin and eosin dye-based optical microscopic method; format: functional, organism-based
Summary of the method: (§1)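 Kidneys were taken from male Kunming mice given an adenine diet plus oral melanin (100 or 200 mg kg–1), with or without Haikunshenxi capsule, ten per group. Histological sections were examined at 400× for glomeruli, tubules, adenine crystals, tubular atrophy and interstitial fibrosis.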

Mus musculus [2] = test: Protective effect against adenine-induced chronic renal failure in Kunming mouse assessed as nephridial IL-6 levels at 100 mg/kg, ig qd administered for 4 successive weeks with haikunshenxi capsule (reference value: 20.85 +/- 0.11 pg/ml); format: functional
Mus musculus [3] = test: Protective effect against adenine-induced chronic renal failure in ig dosed Kunming mouse assessed as increase in nephridial SOD levels administered as qd for 4 successive weeks with haikunshenxi capsule by hydroxylamine method; format: functional, organism-based
Summary of the method: (§2)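 Male Kunming mice (20 ± 5 g) given dietary adenine to induce CRF, then dosed orally at 100 or 200 mg kg–1, with or without Haikunshenxi capsule; n = 10 per group. Kidney homogenate assayed for SOD and CAT (U mg–1 protein), GSH-Px (U L–1), GSH (mg g–1 protein) and MDA (nmol mL–1).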

Mus musculus [4] = test: Protective effect against adenine-induced chronic renal failure in ig dosed Kunming mouse assessed as increase in nephridial CAT levels administered as qd for 4 successive weeks with haikunshenxi capsule by visible spectrometry method; format: functional, organism-based; summary of the method: as §2
Mus musculus [5] = test: Protective effect against adenine-induced chronic renal failure in Kunming mouse assessed as nephridial TNF-alpha levels at 200 mg/kg, ig qd administered for 4 successive weeks with haikunshenxi capsule (reference value: 250.15 +/- 8.10 pg/ml); format: functional
Mus musculus [6] = test: Protective effect against adenine-induced chronic renal failure in Kunming mouse assessed as nephridial IL-1beta levels at 100 mg/kg, ig qd administered for 4 successive weeks (reference value: 18.34 +/- 0.25 pg/ml); format: functional
Mus musculus [7] = test: Protective effect against adenine-induced chronic renal failure in ig dosed Kunming mouse assessed as increase in nephridial GSH levels administered as qd for 4 successive weeks with haikunshenxi capsule by colorimetric method; format: functional, organism-based; summary of the method: as §2
Mus musculus [8] = test: Protective effect against adenine-induced chronic renal failure in Kunming mouse assessed as reduction in renal tubular atrophy at 200 mg/kg, ig qd administered for 4 successive weeks with haikunshenxi capsule by haematoxylin and eosin dye-based optical microscopic method; format: functional, organism-based; summary of the method: as §1
Mus musculus [9] = test: Protective effect against adenine-induced chronic renal failure in Kunming mouse assessed as nephridial GSH levels at 100 mg/kg, ig qd administered for 4 successive weeks by colorimetric method (reference value: 3.05 +/- 0.11 mg/g); format: functional
Mus musculus [10] = test: Protective effect against adenine-induced chronic renal failure in ig dosed Kunming mouse assessed as decrease in blood urea nitrogen levels in serum administered as qd for 4 successive weeks with haikunshenxi capsule by diacetyl oxime method; format: functional, organism-based
Summary of the method: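 Adenine-fed CRF model in male Kunming mice (20 ± 5 g) housed at 18–20 °C on a 12 h light/dark cycle. Oral dosing at 100 or 200 mg kg–1, with or without Haikunshenxi capsule; ten mice per group. Serum creatinine, BUN, total protein and albumin measured, each group compared with the model group.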

Mus musculus [11] = test: Protective effect against adenine-induced chronic renal failure in ig dosed Kunming mouse assessed as reduction in kidney index administered as qd for 4 successive weeks measured 24 hrs post last dose

For `Cc1c(=O)c(=O)c2c3c[nH]c4c(C)c(=O)c(=O)c(c5c[nH]c1c52)c43`, the Activity (Mus musculus [1]) was “Active”, the Activity (Mus musculus [2]) was 12.07 pg/mL and the Activity (Mus musculus [3]) was “Dose-dependent effect”. For the same compound, the Activity (Mus musculus [4]) was “Dose-dependent effect”, the Activity (Mus musculus [5]) was 84.35 pg/mL and the Activity (Mus musculus [6]) was 17.66 pg/mL. The Activity (Mus musculus [7]) was “Dose-dependent effect”, the Activity (Mus musculus [8]) was “Active” and the Activity (Mus musculus [9]) was 4.19 mg/g. For the same compound, the Activity (Mus musculus [10]) was “Dose-dependent effect” and the Activity (Mus musculus [11]) was “Dose-dependent effect”.
